Results pooled from the literature.
Target: STE20-like serine/threonine-protein kinase (SLK, Homo sapiens, UniProt Q9H2G2)

For Cc1c[nH]c2nccc(Oc3c(F)cc(Nc4cc(Cl)nc(N)n4)cc3F)c12, the remaining binding was 97% (cell-free assay; competition with immobilised ligand; 0.1 µM).
CS(=O)(=O)CCNCc1ccc(-c2ccc3ncnc(Nc4ccc(OCc5cccc(F)c5)c(Cl)c4)c3c2)o1 gave a remaining signal of 85.1% (cell-free assay; 0.5 µM).
CC(=O)C1=C(C)N(c2cccc(C(F)(F)F)c2)C(=O)N[C@@H]1c1ccc(C#N)nc1 gave a remaining binding of 98.4% (cell-free assay; competition with immobilised ligand; 1 µM).
With Nc1ncnc2occ(-c3ccc(NC(=O)Nc4cc(C(F)(F)F)ccc4F)cc3)c12 the remaining signal was 0.05% (cell-free assay; inhibitor; 20 µM).
The ΔTm of CC1(C)NC(=O)c2[nH]c3c(Cl)c(Cl)ccc3c2C1C#N (stereo not shown) is reported as -0.5 °C (thermal stability; DSF; 10 µM).
O=C1CCc2cc(Nc3cc(OC4CCOCC4)c([N+](=O)[O-])cc3Cl)ccc2N1 has a remaining binding of 100% (cell-free assay; competition with immobilised ligand; 1 µM).
O=C(Nc1cnn(-c2csc(C(=O)NC3COC3)c2)c1)Nc1ccccc1Cl has a remaining activity of 89.7% (enzyme activity; inhibitor; 5 µM).
With Cc1ccc(C(=O)Nc2ccc(CN3CCN(C)CC3)c(C(F)(F)F)c2)cc1C#Cc1cnc2cccnn12 the remaining activity was 7% (enzyme activity; inhibitor; 23.5 nM).
Cc1ccc(NC(=O)c2ccc(CN3CCN(C)CC3)cc2)cc1Nc1nc(-c2cccnc2)cs1 gave a remaining signal of 92.4% (cell-free assay; 0.5 µM).
With Cc1sc(C(=O)NC2COC2)cc1-n1cc(NC(=O)Nc2c(F)cccc2Cl)cn1 the remaining activity was 99.7% (enzyme activity; inhibitor; 10 µM).
With CC(C)(C)c1nc2c(s1)c1nc(N)ncc1c1ccc(NS(=O)(=O)c3c(F)cccc3F)c(F)c12 the remaining activity was 95% (enzyme activity; inhibitor; radiometric; 1 µM).
For O=C(N1CCS(=O)(=O)CC1)N1C[C@H](c2ccc(OC(F)(F)F)cc2)C[C@H](c2nc(C3CC3)no2)C1, the remaining binding was 100% (cell-free assay; competition with immobilised ligand; 1 µM).
COc1cc(-c2cc(-c3ccc(N4CCNCC4)cc3)cnc2C)cc(OC)c1OC has an inhibition of 43% (enzyme activity; inhibitor; 1 µM).
The remaining binding of CO[C@@H](C)c1c(Nc2ccc([C@H](N(C)C(=O)C3CCS(=O)(=O)CC3)C(F)(F)F)cc2)cnc2cc(Cl)nn12 is reported as 81% (cell-free assay; competition with immobilised ligand; 1 µM).
For COc1cc(Cl)c(C(=O)N[C@@H](CN[C@H]2CC[C@@H](N)CC2)Cc2ccc(C#N)cc2)cc1-c1ccc(CN[C@H](C)c2ccc(C)cc2)o1, the remaining activity was 95% (enzyme activity; inhibitor; 1 µM).
The ΔTm of CN1CCC2(CC1)NC(=O)c1c(c3ccc(Cl)c(Cl)c3n1C)C2C#N (racemic) is reported as -0.5 °C (thermal stability; DSF; 10 µM).
Cc1ccc(Nc2nccc(N(C)c3ccc4c(C)n(C)nc4c3)n2)cc1S(N)(=O)=O gave a remaining activity of 84.9% (enzyme activity; inhibitor; 0.5 µM).
With CN(C)CC#Cc1ccc(OCCCc2sc(N3CCc4cccc(C(=O)Nc5nc6ccccc6s5)c4C3)nc2C(=O)O)c(F)c1 the remaining binding was 100% (cell-free assay; competition with immobilised ligand; 1 µM).
For CN1CC(Oc2cnc(C#N)cc2-c2ccn3nc(NC(=O)C4CC4)cc3c2)C1, the inhibition was 7% (enzyme activity; inhibitor; 1 µM).
For CCN1CCN(Cc2ccc(NC(=O)c3ccc(C)c(Oc4ccnc5[nH]ccc45)c3)cc2C(F)(F)F)CC1, the inhibition was -24.5% (target engagement in cells; inhibitor; chemoproteomics; Huh-7; 10 µM).
For O=C(O)c1cc(-c2ccc(C3CCNCC3)cc2)c2ccc(-c3ccc(C(F)(F)F)cc3)cc2c1, the remaining binding was 100% (cell-free assay; competition with immobilised ligand; 1 µM).
For Cn1c2c(Cl)c(Cl)ccc2c2cc[nH]c(=O)c21, the ΔTm was 0.2 °C (thermal stability; DSF; 10 µM).
N#CCCc1ccc2c(c1)-c1[nH]c3ccc([N+](=O)[O-])cc3c1CC(=O)N2 gave a remaining signal of 87.2% (cell-free assay; 0.5 µM).
The remaining binding of CCS(=O)(=O)c1cc2cc(C[C@](O)(CC(C)(C)c3ccc(F)cc3C(N)=O)C(F)(F)F)[nH]c2cn1 is reported as 100% (cell-free assay; competition with immobilised ligand; 1 µM).
For Cn1c2c(Cl)c(Cl)ccc2c2cn[nH]c(=O)c21, the ΔTm was 0.4 °C (thermal stability; DSF; 10 µM).
